Assay results taken from ChEMBL document CHEMBL1153551, “Resveratrol modulates phagocytosis of bacteria through an NF-kappaB-dependent gene program” (Antimicrob Agents Chemother, 2008).
Active and inactive are the calls of the source.

What was measured:
HEK293 [1] = test: Inhibition of phagocytosis of heat killed FITC-conjugated Escherichia coli K12 in HEK293 at 100 uM by after 1 hr; format: functional, cell-based; conditions: Homo sapiens
Method in brief: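 293/DC-SIGN cells (5 × 10⁵/ml) were plated the day before, washed and treated 1 h with resveratrol. Heat-killed FITC-E. coli or S. aureus were added for 1 h at various cell:bacterium ratios. Trypan blue (0.2%) quenched surface fluorescence and 1% paraformaldehyde fixed the cells. Flow cytometry MFI, triplicates.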

THP-1 [2] = test: Inhibition of phagocytosis of FITC-conjugated Escherichia coli K12 in human THP1 cells using trypan blue staining after 20 mins by flow cytometry; format: functional, cell-based
Method in brief: (§1)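 Serum-free THP-1 or RAW264.7 cells were treated 1 h with resveratrol, then incubated 0, 20, 40, 60 or 80 min with heat-killed FITC-E. coli at 1:100 cell:bacterium. Outer fluorescence was quenched with 0.2% trypan blue and cells fixed in 1% paraformaldehyde. Internalized fluorescence was read as flow cytometry MFI; mean and SD of triplicates.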

THP-1 [3] = test: Inhibition of FSL1-induced upregulation of MSR1 mRNA expression in human THP1 cells at 100 uM after 1 hr by RT-PCR; format: functional, cell-based
Method in brief: (§2)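 Serum-free THP-1 cells primed 24 h with 100 nM FSL-1 were given 100 μM resveratrol or 0.1% DMSO for 1 h. Total RNA from 5 × 10⁶ cells was reverse-transcribed with oligo(dT) and PCR-amplified for MSR1, CD36, DC-SIGN and Dectin-1 (30 cycles) with β-actin as reference (25 cycles). Products were resolved on 3% agarose with ethidium bromide.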

HEK293 [4] = test: Inhibition of heat killed Staphylococcus aureus 209P-induced NF-kappaB activation in HEK293 cells expressing TLR2 pretreated for 1 hr before 6 hrs heat killed bacterial stimulation by luciferase reporter gene assay; format: cell-based; conditions: Homo sapiens
Method in brief: (§3)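 293/TLR2 cells (1 × 10⁵/well) were transfected with 50 ng pNF-κB-Luc, 5 ng pRL-TK and 445 ng pcDNA3. After 24 h they were pretreated 1 h with resveratrol, then stimulated 6 h serum-free with FSL-1 (1, 10, 100 nM) or heat-killed E. coli or S. aureus (1:1, 1:10, 1:100). Dual luciferase readout, triplicates.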

THP-1 [5] = test: Inhibition of phagocytosis of FITC-conjugated Staphylococcus aureus 209P in human THP1 cells using trypan blue staining after 20 mins by flow cytometry; format: functional, cell-based
THP-1 [6] = test: Inhibition of phagocytosis of FITC-conjugated Escherichia coli K12 in human THP1 cells assessed as reduction in ratio of number of bacterial cells to phagocytes using trypan blue staining by flow cytometry; format: functional, cell-based
Method in brief: (§4)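 THP-1 or RAW264.7 cells received resveratrol for 1 h serum-free, then a range of doses of heat-killed FITC-E. coli or FITC-S. aureus. Trypan blue (0.2%) quenched bound bacteria and 1% paraformaldehyde fixed the cells. Flow cytometry MFI of internalized bacteria was plotted against bacterial dose; triplicates.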

THP-1 [7] = test: Inhibition of FSL-1-induced increase in phagocytosis of FITC-conjugated Staphylococcus aureus 209P in human THP1 cells using trypan blue staining after 20 mins by flow cytometry; format: functional, cell-based
Method in brief: (§5)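 THP-1 or RAW264.7 cells (1 × 10⁶/ml) were pretreated 24 h with FSL-1 (0, 1, 10, 100 nM), washed, then given resveratrol (10, 50, 100 μM) for 1 h serum-free. Heat-killed FITC-E. coli (1:10) or FITC-S. aureus (1:100) followed. Surface fluorescence was quenched with 0.2% trypan blue and cells fixed in 1% paraformaldehyde. Flow cytometry mean fluorescence intensity, triplicates.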

THP-1 [8] = test: Inhibition of phagocytosis of FITC-conjugated Staphylococcus aureus 209P in human THP1 cells using trypan blue staining after 40 mins by flow cytometry; format: functional, cell-based
RAW264.7 [9] = test: Inhibition of heat killed Escherichia coli K12-induced TNF alpha production in mouse RAW264.7 cells at 1 to 100 uM after 6 hrs by ELISA; format: functional, cell-based
Method in brief: (§6)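 THP-1 or RAW264.7 cells (1 × 10⁶/well, 16 h) were washed and pretreated 1 h with resveratrol. Serum-free stimulation with heat-killed E. coli or S. aureus at 1:100 followed for 0, 2, 4 or 6 h. TNF-α in supernatants (400 × g spin) was measured by ELISA: human kit for THP-1, mouse kit for RAW264.7. Triplicates.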

THP-1 [10] = test: Inhibition of phagocytosis of FITC-conjugated Staphylococcus aureus 209P in human THP1 cells using trypan blue staining after 60 mins by flow cytometry; format: functional, cell-based
THP-1 [11] = test: Inhibition of phagocytosis of FITC-conjugated Escherichia coli K12 in human THP1 cells using trypan blue staining after 80 mins by flow cytometry; format: functional, cell-based; method in brief: as §1
RAW264.7 [12] = test: Inhibition of phagocytosis of FITC-conjugated Escherichia coli K12 in mouse RAW264.7 cells using trypan blue staining after 40 mins by flow cytometry; format: functional, cell-based; method in brief: as §1
RAW264.7 [13] = test: Inhibition of FSL-1-induced increase in phagocytosis of FITC-conjugated Escherichia coli K12 in mouse RAW264.7 cells using trypan blue staining after 20 mins by flow cytometry; format: functional, cell-based; method in brief: as §5
THP-1 [14] = test: Inhibition of phagocytosis of FITC-conjugated Escherichia coli K12 in human THP1 cells using trypan blue staining after 40 mins by flow cytometry; format: functional, cell-based; method in brief: as §1
THP-1 [15] = test: Inhibition of heat killed Staphylococcus aureus 209P-induced TNF alpha production in human THP1 cells at 1 to 100 uM after 6 hrs by ELISA; format: functional, cell-based; method in brief: as §6
HEK293 [16] = test: Inhibition of heat killed Escherichia coli K12-induced NF-kappaB activation in HEK293 cells expressing TLR2 pretreated for 1 hr before 6 hrs heat killed bacterial stimulation by luciferase reporter gene assay; format: cell-based; conditions: Homo sapiens; method in brief: as §3
HEK293 [17] = test: Inhibition of DC-SIGN expression in HEK293 cells expressing DC-SIGN at 100 uM by Western blot analysis; format: functional, cell-based; conditions: Homo sapiens
Method in brief: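 293/DC-SIGN cells (1 × 10⁷ per 10-cm dish, DMEM complete medium, 16 h) were washed and exposed to 100 μM resveratrol for 0, 30, 60, 90 or 120 min. Lysates in SDS sample buffer with protease inhibitors were boiled and run on 10% SDS-PAGE, then blotted to nitrocellulose. Probes were anti-DC-SIGN or anti-β-actin mAb (4°C overnight), then HRP anti-mouse IgG.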

RAW264.7 [18] = test: Inhibition of phagocytosis of FITC-conjugated Staphylococcus aureus 209P in mouse RAW264.7 cells assessed as reduction in ratio of number of bacterial cells to phagocytes using trypan blue staining by flow cytometry; format: functional, cell-based; method in brief: as §4
THP-1 [19] = test: Inhibition of FSL-1-induced increase in phagocytosis of FITC-conjugated Escherichia coli K12 in human THP1 cells using trypan blue staining after 20 mins by flow cytometry; format: functional, cell-based; method in brief: as §5
THP-1 [20] = test: Inhibition of FSL1-induced upregulation of CD36 mRNA expression in human THP1 cells at 100 uM after 1 hr by RT-PCR; format: functional, cell-based; method in brief: as §2
RAW264.7 [21] = test: Inhibition of phagocytosis of FITC-conjugated Staphylococcus aureus 209P in mouse RAW264.7 cells using trypan blue staining after 20 mins by flow cytometry; format: functional, cell-based

Measured: Activity

Oc1ccc(/C=C/c2cc(O)cc(O)c2)cc1
active: HEK293 [1] Dose-dependent effect | THP-1 [2] Dose-dependent effect | THP-1 [3] | HEK293 [4] | THP-1 [5] Dose-dependent effect | THP-1 [6] | THP-1 [7] Dose-dependent effect | THP-1 [8] Dose-dependent effect | RAW264.7 [9] | THP-1 [10] Dose-dependent effect | THP-1 [11] Dose-dependent effect | RAW264.7 [12] Dose-dependent effect | RAW264.7 [13] Dose-dependent effect | THP-1 [14] Dose-dependent effect | THP-1 [15] | HEK293 [16] | HEK293 [17] | RAW264.7 [18] | THP-1 [19] Dose-dependent effect | THP-1 [20] | RAW264.7 [21] Dose-dependent effect
